ChEMBL document CHEMBL4033659, “Novel lipid-mimetic prodrugs delivering active compounds to adipose tissue” (Eur J Med Chem, 2017)

Experiments:
[1] = biological target: T1, Pancreatic triacylglycerol lipase (Sus scrofa, UniProt P00591); test: Prodrug conversion assessed as porcine pancreatic lipase mediated formation of 10-((4-(3,5-dimethoxystyryl)phenoxy)carbonylamino)decanoic acid by measuring hydrolysis rate constant by HPLC/UV analysis; type: ADME; details: pig
T1 sequence (P00591 whole entry): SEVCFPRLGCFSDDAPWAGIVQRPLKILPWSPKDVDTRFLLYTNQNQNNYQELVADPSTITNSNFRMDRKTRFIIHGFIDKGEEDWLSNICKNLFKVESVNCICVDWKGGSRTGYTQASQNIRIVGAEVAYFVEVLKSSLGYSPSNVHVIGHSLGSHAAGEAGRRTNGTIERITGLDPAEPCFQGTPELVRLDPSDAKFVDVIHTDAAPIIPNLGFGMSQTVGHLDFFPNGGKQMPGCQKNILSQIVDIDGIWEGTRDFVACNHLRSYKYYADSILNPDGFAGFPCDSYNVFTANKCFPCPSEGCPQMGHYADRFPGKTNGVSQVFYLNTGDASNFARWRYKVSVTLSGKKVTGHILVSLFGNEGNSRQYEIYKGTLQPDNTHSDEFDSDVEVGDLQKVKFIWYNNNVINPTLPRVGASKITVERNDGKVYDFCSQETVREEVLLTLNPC

Blood = test: Drug uptake in C57BL mouse bloodstream at 176 umol/kg administered with high fat diet after 2 weeks by HPLC/UV analysis; type: ADME, tissue-based; details: po, 336 h
Procedure, shortened: (§1)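 Mice received the lipid-mimetic derivatives chronically for 2 weeks. Pterostilbene and its metabolites were then quantified in blood and organs, and values are reported as mean ± st. dev. across animals.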

[2] = biological target: T1, Pancreatic triacylglycerol lipase; test: Prodrug conversion assessed as porcine pancreatic lipase-mediated formation of 10-((4-(3,5-dimethoxystyryl)phenoxy)carbonylamino)decanoic acid by measuring hydrolysis rate constant K2 by HPLC/UV analysis; type: ADME; details: pig
[3] = Drug uptake in C57BL mouse subcutaneous adipose tissue at 176 umol/kg administered with high fat diet after 2 weeks by HPLC/UV analysis; type: ADME; details: in vivo, po, 336 h; procedure, shortened: as §1
[4] = biological target: T1, Pancreatic triacylglycerol lipase; test: Prodrug conversion assessed as porcine pancreatic lipase-mediated formation of 1-(10-((4-(3,5-dimethoxystyryl)phenoxy)carbonylamino)decanoyloxy)-3-hydroxypropan-2-yl oleate, 10-((4-(3,5-dimethoxystyryl)phenoxy)carbonylamino)decanoic acid by measuring hydrolysis rate constant K1 by HPLC/UV analysis; type: ADME; details: pig
[5] = Drug uptake in C57BL mouse visceral adipose tissue at 176 umol/kg administered with high fat diet after 2 weeks by HPLC/UV analysis; type: ADME; details: in vivo, po, 336 h; procedure, shortened: as §1
Liver = test: Drug uptake in C57BL mouse liver at 176 umol/kg administered with high fat diet after 2 weeks by HPLC/UV analysis; type: ADME, tissue-based; details: in vivo, po, 336 h; procedure, shortened: as §1
[6] = biological target: T1, Pancreatic triacylglycerol lipase; test: Prodrug conversion assessed as porcine pancreatic lipase-mediated formation of 1,3-dihydroxypropan-2-yl 10-((4-(3,5-dimethoxystyryl)phenoxy)carbonylamino)decanoate by measuring hydrolysis rate constant K2 by HPLC/UV analysis; type: ADME; details: pig
[7] = biological target: T1, Pancreatic triacylglycerol lipase; test: Prodrug conversion assessed as porcine pancreatic lipase-mediated formation of 2-(10-((4-(3,5-dimethoxystyryl)phenoxy)carbonylamino)decanoyloxy)-3-hydroxypropyl oleate by measuring hydrolysis rate constant K1 by HPLC/UV analysis; type: ADME; details: pig
[8] = biological target: T1, Pancreatic triacylglycerol lipase; test: Prodrug conversion assessed as porcine pancreatic lipase-mediated formation of 10-((4-(3,5-dimethoxystyryl)phenoxy)carbonylamino)decanoic acid by measuring hydrolysis rate constant K3 by HPLC/UV analysis; type: ADME; details: pig
[9] = Drug uptake in C57BL mouse visceral adipose tissue assessed as retention time at 176 umol/kg administered with high fat diet after 2 weeks by HPLC/UV analysis; type: ADME; details: in vivo, po, 336 h

CCCCCCCC/C=C\CCCCCCCC(=O)OCC(COC(=O)CCCCCCCCCNC(=O)Oc1ccc(/C=C/c2cc(OC)cc(OC)c2)cc1)OC(=O)CCCCCCC/C=C\CCCCCCCC (stereo not given)
K [1]: 2.88 h⁻¹ | Drug uptake (Blood): Not Active | K [2]: 46.8 h⁻¹ | Drug uptake [3]: Active | K [4]: 3.24 h⁻¹ | Drug uptake [5]: Active | Drug uptake (Liver): Active

CCCCCCCC/C=C\CCCCCCCC(=O)OCC(COC(=O)CCCCCCC/C=C\CCCCCCCC)OC(=O)CCCCCCCCCNC(=O)Oc1ccc(/C=C/c2cc(OC)cc(OC)c2)cc1
K [6]: 9.49 h⁻¹ | Drug uptake (Blood): Not Active | K [7]: 3.04 h⁻¹ | Drug uptake [3]: Active | K [8]: 0.24 h⁻¹ | Drug uptake [5]: Active | Drug uptake (Liver): Active | Retention time [9]: 5.8 to 6.5 min
